Measurements of several laboratories.
Each line is one published result; the experiments were not run side by side.
ABL1 Q252H non-phosphorylated: Tyrosine-protein kinase ABL1, non-phosphorylated (ABL1, Homo sapiens, UniProt P00519, Q252H)
ABL1 T315I non-phosphorylated: Tyrosine-protein kinase ABL1, non-phosphorylated (ABL1, Homo sapiens, UniProt P00519, T315I)
ABL1 phosphorylated: Tyrosine-protein kinase ABL1, phosphorylated (ABL1, Homo sapiens, UniProt P00519)
ABL1 F317L non-phosphorylated: Tyrosine-protein kinase ABL1, non-phosphorylated (ABL1, Homo sapiens, UniProt P00519, F317L)
ABL1 non-phosphorylated: Tyrosine-protein kinase ABL1, non-phosphorylated (ABL1, Homo sapiens, UniProt P00519)
ABL1 F317L phosphorylated: Tyrosine-protein kinase ABL1, phosphorylated (ABL1, Homo sapiens, UniProt P00519, F317L)
ABL1 E255K phosphorylated: Tyrosine-protein kinase ABL1, phosphorylated (ABL1, Homo sapiens, UniProt P00519, E255K)
ABL1 Q252H: Tyrosine-protein kinase ABL1 (ABL1, Homo sapiens, UniProt P00519, Q252H)
ABL1 Y253F: Tyrosine-protein kinase ABL1 (ABL1, Homo sapiens, UniProt P00519, Y253F)
ABL1 Y253F phosphorylated: Tyrosine-protein kinase ABL1, phosphorylated (ABL1, Homo sapiens, UniProt P00519, Y253F)
ABL1 H396P non-phosphorylated: Tyrosine-protein kinase ABL1, non-phosphorylated (ABL1, Homo sapiens, UniProt P00519, H396P)

| SMILES | target | effect on | technique | concentration | remaining binding [%] |
| --- | --- | --- | --- | --- | --- |
| c1cnn2ncc(-c3ccnc(N4CCC45COC5)n3)c2c1 | Tyrosine-protein kinase ABL1 (ABL1, Homo sapiens, UniProt P00519, F317L) | binding |  | 1 µM | 53 |
| COc1cnc(Nc2cccc(S(N)(=O)=O)c2)nc1N1CCN(c2ccccc2)C(=O)C1 | ABL1 Q252H non-phosphorylated | binding | competition with immobilised ligand | 1 µM | 95 |
| Nc1ncc2c(n1)-c1c([nH]c3ccc(C#CC4CC4)cc13)CCCC2 | ABL1 T315I non-phosphorylated | binding | competition with immobilised ligand | 1 µM | 79 |
| N#Cc1ccccc1CSc1nnc2c(n1)[nH]c1ccccc12 | ABL1 phosphorylated | binding | competition with immobilised ligand | 10 µM | 94 |
| O=C(c1ccc(Nc2ncc(Cl)c(-c3cc4ccccc4s3)n2)cc1)N1CCC(N2CCCC2)CC1 | ABL1 F317L non-phosphorylated | binding | competition with immobilised ligand | 1 µM | 63 |
| CN1CCN(c2ccc(Nc3nccc(-c4ccccc4)n3)cc2C(F)(F)F)CC1 | Tyrosine-protein kinase ABL1 (ABL1, Homo sapiens, UniProt P00519, F317I) | binding |  | 10 µM | 100 |
| CNC(=O)[C@@H]1CC[C@@H](n2c(-c3ccc4cnccc4c3)nc3ccc(C(=O)NCc4cccc(C(N)=O)c4)cc32)C1 | ABL1 non-phosphorylated | binding | competition with immobilised ligand | 1 µM | 69 |
| O=c1nc(-c2ccccn2)sc2ccccc12 | ABL1 non-phosphorylated | binding | competition with immobilised ligand | 1 µM | 93 |
| O=C(NCCCN1CCOCC1)c1ccc(Nc2ncc(Cl)c(-c3ccc(Cl)s3)n2)cc1 | ABL1 F317L phosphorylated | binding | competition with immobilised ligand | 1 µM | 80 |
| CCN1CCN(Cc2ccc(C(=O)Nc3ccc(C)c(Oc4ccc5c(c4)CC(=O)N5)c3)cc2C(F)(F)F)CC1 | ABL1 E255K phosphorylated | binding | competition with immobilised ligand | 1 µM | 74 |
| Cc1cnc(Nc2ccc(C(=O)N3CCC(N4CCCC4)CC3)cc2)nc1-c1cc2ccccc2s1 | ABL1 non-phosphorylated | binding | competition with immobilised ligand | 1 µM | 2.7 |
| COc1ccnn2ncc(-c3ccnc(N(C)C)n3)c12 | ABL1 Q252H | binding |  | 1 µM | 82 |
| O=C(NCC1CCOCC1)c1n[nH]cc1NC(=O)c1c(F)cccc1F | ABL1 E255K phosphorylated | binding | competition with immobilised ligand | 1 µM | 88 |
| Cc1cnn2ncc(-c3ccnc(N(C)C)n3)c2c1 | ABL1 Y253F | binding |  | 1 µM | 85 |
| COc1ncc2cc3ccccc3nc2c1C#N | ABL1 Y253F phosphorylated | cell-free assay | competition with immobilised ligand | 5 µM | 92 |
| CS(=O)(=O)N1CCCC(NC(=O)[C@H](CCC2CCCCC2)NC(=O)c2ccc(CNC(=O)c3cnc4ccccn34)cc2)C1 (stereo partly shown) | ABL1 Y253F phosphorylated | cell-free assay | competition with immobilised ligand | 0.1 µM | 76 |
| C[C@@H](c1ccc(-n2cnc3c(N)ncnc32)cc1)N1CCc2nn(C)c(Cc3ccccc3)c2C1=O | ABL1 phosphorylated | binding | competition with immobilised ligand | 0.1 µM | 90 |
| CC(C)(O)c1cncc(-c2nc3ccc(F)cc3n2C2CC2)c1 | ABL1 H396P non-phosphorylated | cell-free assay | competition with immobilised ligand | 1 µM | 85 |
| CC(C)(C)c1ccc(-c2nc(CBr)nn2-c2cccc(O)c2)cc1 | ABL1 E255K phosphorylated | cell-free assay | competition with immobilised ligand | 10 µM | 74 |

| SMILES | target | effect on | technique | concentration | remaining binding [%] |
| --- | --- | --- | --- | --- | --- |
| O=C(NCCCN1CCOCC1)c1ccc(Nc2nccc(-c3cc4ccccc4s3)n2)cc1 | ABL1 phosphorylated | binding | competition with immobilised ligand | 1 µM | 37 |
| CCc1ccccc1C(=O)Nc1n[nH]c2c(C)c(F)c(C3C(C#N)=C(C)N(C)C(C)=C3C#N)cc12 | ABL1 Q252H non-phosphorylated | cell-free assay | competition with immobilised ligand | 1 µM | 82 |
| N[C@@H]1CCN(c2nccc(-c3cnn4ncccc34)n2)C1 | ABL1 Y253F | binding |  | 1 µM | 62 |
| COc1cc(-c2cn(C3CCc4c(F)cccc4N(CC(F)(F)F)C3=O)nn2)ccc1-n1cnc(C)c1 (stereo not shown) | Tyrosine-protein kinase ABL1, phosphorylated (ABL1, Homo sapiens, UniProt P00519, Q252H) | cell-free assay | competition with immobilised ligand | 1 µM | 100 |
| F[C@@H]1CCN(c2nccc(-c3cnn4ncccc34)n2)C1 | ABL1 Q252H | binding |  | 1 µM | 93 |
| O=C(O)[C@H]1[C@H](Cn2nnc3ccccc3c2=O)CC[C@@H]1C(=O)c1ccc(OCCC2CCOCC2)cc1 | Tyrosine-protein kinase ABL1, phosphorylated (ABL1, Homo sapiens, UniProt P00519, F317I) | binding |  | 1 µM | 100 |
| C=CC(=O)N1CCC(C(=O)NCC(=O)N2CCN(c3nc(-c4cnc(N)nc4C(F)F)nc(N4CCOCC4)n3)CC2)CC1 | ABL1 Q252H non-phosphorylated | binding | competition with immobilised ligand | 1 µM | 94 |
| CN(C)c1nccc(-c2cnn3ncccc23)n1 | Tyrosine-protein kinase ABL1 (ABL1, Homo sapiens, UniProt P00519, E255K) | binding |  | 1 µM | 60 |
| O=C(Nc1c[nH]nc1C(=O)NC1CCNCC1)c1cc(F)cc(F)c1 | ABL1 F317L non-phosphorylated | binding | competition with immobilised ligand | 1 µM | 100 |
| C[C@@H]1CCN(c2nccc(-c3cnn4ncccc34)n2)C1 | Tyrosine-protein kinase ABL1 (ABL1, Homo sapiens, UniProt P00519, H396P) | binding |  | 1 µM | 79 |
| Cc1noc([C@H]2C[C@@H](c3ccc(C(F)(F)F)cc3)CN(C(=O)N3CCS(=O)(=O)C3)C2)n1 | ABL1 T315I non-phosphorylated | cell-free assay | competition with immobilised ligand | 1 µM | 100 |
| CN1CCN(c2ccc(Nc3nccc(-c4cccc([N+](=O)[O-])c4)n3)cc2C(F)(F)F)CC1 | Tyrosine-protein kinase ABL1 (ABL1, Homo sapiens, UniProt P00519, M351T) | binding |  | 10 µM | 2.7 |
| CNC(=O)c1ccc(Nc2ncc(C(F)(F)F)c(NCc3nccnc3N(C)S(C)(=O)=O)n2)cc1 | ABL1 non-phosphorylated | cell-free assay | competition with immobilised ligand | 0.1 µM | 88 |
| c1cncc(-c2cccc(Nc3nccc(NC4CCCCC4)n3)c2)c1 | ABL1 F317L phosphorylated | binding | competition with immobilised ligand | 10 µM | 61 |
| O=C(c1ccc(Nc2ncc(Cl)c(-c3ccc(Cl)s3)n2)cc1)N1CCC(N2CCCC2)CC1 | ABL1 F317L non-phosphorylated | binding | competition with immobilised ligand | 1 µM | 65 |
| CN(C)c1ncc(F)c(-c2cnn3ncccc23)n1 | ABL1 phosphorylated | binding |  | 1 µM | 82 |
| COc1cnc(Nc2cccc(S(N)(=O)=O)c2)nc1N1CCN(c2ccccc2)CC1 | ABL1 T315I non-phosphorylated | binding | competition with immobilised ligand | 1 µM | 89 |
| O=C(c1ccc(Nc2nccc(-c3cc4ccccc4s3)n2)cc1)N1CCC(N2CCCC2)CC1 | ABL1 H396P non-phosphorylated | binding | competition with immobilised ligand | 1 µM | 3.1 |
